Series [1] has as its system RAW264.7. Nature of the series: Downregulation of Porphyromonas gingivalis-induced RIP2 mRNA expression in wild type mouse RAW264.7 cells at 100 ug/ml after 3 hrs by RT-PCR analysis. Format: functional, cell-based. In short, it runs like this:
(§1)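 Macrophages in RPMI 1640 with 10% FBS, 37 °C, 5% CO2, left untreated, given P. gingivalis alone or test agent alone as controls, or co-treated with P. gingivalis plus 10, 100 or 200 µg/ml for 3 h. Total RNA analysed by real-time RT-PCR (SYBR Green) for NFkB, RIP2 or NOD2, normalized to GAPDH; mean ± S.E.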

Series [2] relates to RAW264.7. Nature of the series: Downregulation of Porphyromonas gingivalis-induced NOD2 mRNA expression in wild type mouse RAW264.7 cells at 100 ug/ml after 3 hrs by RT-PCR analysis. Type of series: functional, cell-based. In short, it runs like this:
as §1

The test system of series [3] is RAW264.7. Briefly: Downregulation of Porphyromonas gingivalis-induced TNF-alpha protein expression in wild type mouse RAW264.7 cells at 10 to 200 ug/ml after 3 hrs by ELISA. Type of series: functional, cell-based. The procedure, abridged:
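Macrophages left untreated, given P. gingivalis alone or test agent alone as controls, or co-treated with P. gingivalis plus 10, 100 or 200 µg/ml for 3 h. TNF-α in culture supernatant measured by ELISA kit; mean ± S.E.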
On the technique in general: An ELISA detects its analyte on a solid surface through an enzyme-linked reagent.

For series [4], the system named is RAW264.7. Nature of the series: Upregulation of A20 protein expression in wild type mouse RAW264.7 cells after 3 hrs by Western blot analysis. Type of series: functional, cell-based. In short, it runs like this: (§2)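 Macrophages left untreated, given a scrambled (SC) peptide as negative control, or treated with low (10 µg/ml) or high (100 µg/ml) MDP for 3 h. Whole-cell and nuclear protein fractions prepared with Hepes pH 7.9 buffers and probed by Western blot for A20, AP1, MyD88 or NFκB. Triplicate assays.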
For orientation: A western blot detects proteins with antibodies after separation by electrophoresis.

Series [5] deals with Mus musculus. Briefly: Antiinflammatory activity in wild type C57BL/6 mouse assessed as reduction of Porphyromonas gingivalis-induced septic shock at 2 to 8 mg/kg, ip. Type of series: functional, organism-based.
Series [6] deals with RAW264.7. Nature of the series: Downregulation of Porphyromonas gingivalis-induced NFkappaB mRNA expression in wild type mouse RAW264.7 cells at 100 ug/ml after 3 hrs by RT-PCR analysis. Type of series: functional, cell-based. In short, it runs like this: as §1
For series [7], the system named is RAW264.7. Nature of the series: Upregulation of AP1 protein expression in wild type mouse RAW264.7 cells after 3 hrs by Western blot analysis. Type of series: functional, cell-based. In short, it runs like this: as §2
For series [8], the system named is RAW264.7. Nature of the series: Effect on NFkappaB protein level in wild type mouse RAW264.7 cells at 10 ug/ml after 3 hrs by Western blot analysis relative to SC peptide. Format: functional. The procedure, abridged: as §2
Series [9] has as its system RAW264.7. Nature of the series: Upregulation of A20 promoter DNA level in wild type mouse RAW264.7 cells at 100 ug/ml after 3 hrs by ChIP assay. Format: functional, cell-based. The procedure, abridged:
(§3)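 RAW264.7 cells treated with low (10 µg/ml) or high (100 µg/ml) MDP for 3 h, or transfected overnight with 1 µg AP1 cDNA as comparator. 10 µg nuclear extract from cross-linked cells immunoprecipitated with 1 µg anti-AP1 antibody or normal mouse IgG at 4 °C for 4 h; A20 promoter and GAPDH fragments amplified by PCR from input and IPs. Triplicates.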

Series [10] relates to RAW264.7. Nature of the series: Upregulation of Porphyromonas gingivalis-induced p21 protein level in wild type mouse RAW264.7 cells at 10 to 1000 ug/ml after 3 hrs by Western blot analysis. Format: functional, cell-based. The procedure, abridged:
(§4)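 Macrophages treated with MDP at 0, 10, 100 or 1,000 µg/ml, alone or together with P. gingivalis, for 3 h. Total protein probed by Western blot for p21 or p53, with actin as loading control. Triplicate assays.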

The test system of series [11] is RAW264.7. Nature of the series: Effect on Porphyromonas gingivalis-induced NOD2 mRNA level in wild type mouse RAW264.7 cells at 100 ug/ml after 3 hrs by RT-PCR analysis relative to control. Format: functional. In short, it runs like this:
(§5)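 Macrophages left untreated (negative control), given P. gingivalis alone (positive control), or co-treated with P. gingivalis plus low (10 µg/ml) or high (100 µg/ml) MDP for 3 h. Total mRNA analysed by real-time RT-PCR for NOD2, RIP2 or A20, normalized to GAPDH. NOD2/RIP2 expressed relative to P. gingivalis alone (100%); A20 relative to the low-dose treatment (100%). Triplicates, mean ± SEM.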

The subject of series [12] is RAW264.7. Nature of the series: Effect on AP1 protein level in wild type mouse RAW264.7 cells at 10 ug/ml after 3 hrs by Western blot analysis relative to SC peptide. Type of series: functional. In short, it runs like this:
as §2

Series [13] relates to RAW264.7. Briefly: Upregulation of A20 promoter DNA level in wild type mouse RAW264.7 cells at 10 ug/ml after 3 hrs by ChIP assay. Type of series: functional, cell-based. In short, it runs like this: as §3
Series [14] has as its system RAW264.7. Nature of the series: Upregulation of A20 mRNA level in wild type mouse RAW264.7 cells at 100 ug/ml after 3 hrs by RT-PCR analysis relative to control. Format: functional. In short, it runs like this: as §5
Series [15] relates to RAW264.7. Briefly: Effect on Porphyromonas gingivalis-induced RIP2 mRNA level in wild type mouse RAW264.7 cells at 10 ug/ml after 3 hrs by RT-PCR analysis relative to control. Type of series: functional. In short, it runs like this:
as §5

Series [16] concerns RAW264.7. Briefly: Effect on Porphyromonas gingivalis-induced RIP2 mRNA level in wild type mouse RAW264.7 cells at 100 ug/ml after 3 hrs by RT-PCR analysis relative to control. Format: functional. The procedure, abridged:
as §5

In series [17] the test system is RAW264.7. Briefly: Effect on MyD88 protein level in wild type mouse RAW264.7 cells at 10 ug/ml after 3 hrs by Western blot analysis relative to SC peptide. Type of series: functional. The procedure, abridged: as §2
Series [18] relates to RAW264.7. Briefly: Effect on MyD88 protein level in wild type mouse RAW264.7 cells at 100 ug/ml after 3 hrs by Western blot analysis relative to SC peptide. Type of series: functional. The procedure, abridged:
as §2

The nature of series [19]: Cytotoxicity against wild type mouse RAW264.7 cells assessed as survival rate at 10 ug/ml measured for 24 hrs by trypan blue assay relative to control. Type of series: cell-based. The note with it: wild type RAW264.7 cells, read-out: Survival. In short, it runs like this: (§6)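 WT mouse macrophages in RPMI 1640 with 10% FBS (37 °C, 5% CO2) were exposed to MDP for 0, 2, 4, 8, 12, 16, 18 or 24 h, then harvested with trypsin. Viability was counted by Trypan blue exclusion and expressed relative to 0 µg/ml MDP at 24 h (set as 100%). Done in triplicate; mean ± S.E.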

Series [20] relates to RAW264.7. Briefly: Upregulation of Porphyromonas gingivalis-induced p53 protein level in wild type mouse RAW264.7 cells at 10 to 1000 ug/ml after 3 hrs by Western blot analysis. Format: functional, cell-based. In short, it runs like this: as §4
The test system of series [21] is RAW264.7. Nature of the series: Effect on A20 protein level in wild type mouse RAW264.7 cells at 10 ug/ml after 3 hrs by Western blot analysis relative to SC peptide. Format: functional. In short, it runs like this: as §2
Series [22] concerns RAW264.7. Briefly: Effect on AP1 protein level in wild type mouse RAW264.7 cells at 100 ug/ml after 3 hrs by Western blot analysis relative to SC peptide. Type of series: functional. The procedure, abridged:
as §2

Series [23] has as its system Peritoneal macrophage. Briefly: Effect on Porphyromonas gingivalis-induced TNFalpha expression in wild type mouse primary peritoneal macrophages at 10 ug/ml after 3 hrs by ELISA relative to control. Format: functional. The procedure, abridged: (§7)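 Primary peritoneal macrophages from C57BL/6 mice cultured in RPMI 1640 with 10% FBS. Cells left untreated, given 10, 100 or 1,000 µg/ml MDP alone, given P. gingivalis alone, or co-treated with P. gingivalis plus 10, 100 or 1,000 µg/ml MDP for 3 h. TNF-α in conditioned medium measured by ELISA; mean ± S.E.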

Series [24] has as its system Mus musculus. Nature of the series: Antiinflammatory activity in wild type C57BL/6 mouse assessed as reduction of Porphyromonas gingivalis-induced septic shock at 8 mg/kg, ip. Format: functional, organism-based.
Series [25] relates to Peritoneal macrophage. Nature of the series: Effect on Porphyromonas gingivalis-induced TNFalpha expression in wild type mouse primary peritoneal macrophages at 100 ug/ml after 3 hrs by ELISA relative to control. Type of series: functional. In short, it runs like this: as §7
Series [26] has as its system RAW264.7. Briefly: Effect on A20 mRNA level in wild type mouse RAW264.7 cells at 10 ug/ml after 3 hrs by RT-PCR analysis relative to control. Format: functional. In short, it runs like this: as §5
Series [27] can be described thus: Cytotoxicity against wild type mouse RAW264.7 cells assessed as survival rate at 100 ug/ml measured for 24 hrs by trypan blue assay relative to control. The note with it: wild type RAW264.7 cells, read-out: Survival. Format: cell-based. The procedure, abridged:
as §6

In series [28] the test system is RAW264.7. Briefly: Effect on Porphyromonas gingivalis-induced NOD2 mRNA level in wild type mouse RAW264.7 cells at 10 ug/ml after 3 hrs by RT-PCR analysis relative to control. Type of series: functional. The procedure, abridged:
as §5

Series [29] has as its system RAW264.7. Nature of the series: Effect on A20 protein level in wild type mouse RAW264.7 cells at 100 ug/ml after 3 hrs by Western blot analysis relative to SC peptide. Format: functional. The procedure, abridged: as §2
Series [30] can be described thus: Cytotoxicity against wild type mouse RAW264.7 cells assessed as survival rate at 1 mg/ml measured for 24 hrs by trypan blue assay relative to control. Format: cell-based. The settings on record: wild type RAW264.7 cells, read-out: Survival. In short, it runs like this: as §6
Series [31] concerns RAW264.7. Nature of the series: Effect on A20 mRNA level in wild type mouse RAW264.7 cells at 100 ug/ml after 3 hrs by RT-PCR analysis relative to control. Type of series: functional. The procedure, abridged:
as §5

A short description of series [32]: Toxicity in Porphyromonas gingivalis-induced wild type C57BL/6 mouse septic shock model assessed as mortality at 2 mg/kg, ip. Format: organism-based. The settings on record: in vivo. The procedure, abridged:
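Mice were 8–10-week-old WT C57BL/6, kept specific pathogen-free. They received a single i.p. co-injection of P. gingivalis (1 × 10^8/kg) plus MDP at 2 mg/kg (50 µg/mouse). Controls were DMSO alone or P. gingivalis alone. Animals were watched continuously for endotoxic response for 2 h after injection; n = 3 per group.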

Series [33] relates to Peritoneal macrophage. Nature of the series: Effect on Porphyromonas gingivalis-induced TNFalpha expression in wild type mouse primary peritoneal macrophages at 1 mg/ml after 3 hrs by ELISA relative to control. Format: functional. The procedure, abridged:
as §7

Series [34] has as its system RAW264.7. Briefly: Effect on NFkappaB protein level in wild type mouse RAW264.7 cells at 100 ug/ml after 3 hrs by Western blot analysis relative to SC peptide. Type of series: functional. In short, it runs like this:
as §2

Two compounds from ChEMBL document CHEMBL4425131, “Convergent Synthesis of Novel Muramyl Dipeptide Analogues: Inhibition of Porphyromonas gingivalis-Induced Pro-inflammatory Effects by High Doses of Muramyl Dipeptide” (J Med Chem, 2016) can be followed below.

The source made the active and inactive calls. The calls are words filed in the database; no cut-off is given here.

As for `CC(=O)N[C@H]1[C@@H](OCc2ccccc2)O[C@@H]2COC(C)(C)O[C@H]2[C@@H]1O[C@H](C)C(=O)N[C@@H](C)C(=O)N[C@H](CCC(=O)OCc1ccccc1)C(N)=O`, the outcome in series [1], in series [2], in [3], in series [4], in [5] and in series [6] was Active. Further, in [7], the outcome was Active.
For the compound `CC(=O)N[C@H]1C(O)O[C@H](CO)[C@@H](O)[C@@H]1O[C@H](C)C(=O)N[C@@H](C)C(=O)N[C@H](CCC(=O)O)C(N)=O` (some centres not stated) [MURAMYL DIPEPTIDE], the Activity amounted to 388% in [8]; 95% in series [11]; 135% in series [12]; 103% in series [15]; 104% in series [16]; 274% in series [17]. For the same compound, the Activity in [18] is 144%; in series [21], 106%; in series [22] it was 282%; in series [23], 129%; in [25], 84%; in series [26], 117%. Further, the Activity in [28] is on record as 136%; in series [29], 236%; in [31], 565%; in [32], “Toxic”; in series [33], 62%; in [34], 142%. Besides, the outcome in [9], in series [3], in [4], in series [24] and in [7] was Active. Also, the outcome in series [10], in series [13] and in series [20] was inactive. For the same compound, the “fold change (FC)” value in series [14] was 5.6. In series [19], the viability at 24 h, 10 ug/ml was 92%. In addition, in series [27], the viability at 24 h, 100 ug/ml worked out at 89%. In addition, the viability at 24 h, 1 mg/ml in [30] was determined as 88%.
